What was measured:
[1] = system: MCF7; experiment: Anticancer activity against human MCF7 cells assessed as reduction in cell viability after 96 hrs by MTT assay; type: functional, cell-based; settings: MCF7, 96 h
Method in brief: (§1)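 Cancer lines grown in RPMI with 10% FBS and 1% penicillin/streptomycin, 37 C, humidified 5% CO2. Cells exposed to test agents or vehicle in RPMI/10% FBS for 96 h; viability read by MTT; IC50 as mean ± S.D., n = 6.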

[2] = system: A549; experiment: Anticancer activity against human A549 cells assessed as reduction in cell viability after 96 hrs by MTT assay; type: functional, cell-based; settings: A549, 96 h; method in brief: as §1
[3] = system: HT-29; experiment: Anticancer activity against human HT-29 cells assessed as reduction in cell viability after 96 hrs by MTT assay; type: functional, cell-based; settings: HT-29, 96 h; method in brief: as §1
[4] = species: Sus scrofa; experiment: Inhibition of porcine brain tubulin polymerization assessed as tubulin polymerization level by measuring arbitary units at 3 uM by fluorescence analysis
[5] = Cytotoxicity against human F180 cells assessed as reduction in cell viability after 96 hrs by MTT assay; type: cell-based; settings: F180, 96 h
Method in brief: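 F180 normal fibroblasts kept in MEM with 10% FBS and 1% penicillin/streptomycin at 37 C, humidified 5% CO2. Treated with test agents or vehicle in MEM/10% FBS for 96 h; viability by MTT; IC50 reported as mean ± S.D. (n = 6).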

Structure (SMILES)	IC50 [1] [µM]	IC50 [2] [µM]	IC50 [3] [µM]	Activity [4] [a.u.]	IC50 [5] [µM]
O=C(N/N=C1\CC2(CCCCC2)Oc2c1ccc1ccccc21)Nc1ccccc1	12	8.15	4.74	–	–
N/N=C1\CC2(CCCCC2)Oc2c1ccc1ccccc21	9.74	12.9	9.97	–	–
O=C(N/N=C1\CC2(CCCCC2)Oc2c1ccc1ccccc21)Nc1ccc(Cl)cc1	15	9.54	7.37	–	–
O=C1c2ccccc2C(=O)N1/N=C1\CC2(CCCCC2)Oc2c1ccc1ccccc21	12.1	12.4	8.34	–	–
CC(=O)O[C@@]12CO[C@@H]1C[C@H](O)[C@@]1(C)C(=O)[C@H](O)C3=C(C)[C@@H](OC(=O)[C@H](O)[C@@H](NC(=O)OC(C)(C)C)c4ccccc4)C[C@@](O)([C@@H](OC(=O)c4ccccc4)[C@H]21)C3(C)C	–	–	–	4820	–
O=C1CC2(CCCCC2)Oc2c1ccc1ccccc21	10.7	10.6	6.15	–	–
Cc1ccc(NC(=O)N/N=C2\CC3(CCCCC3)Oc3c2ccc2ccccc32)cc1	9.07	8.35	7.09	–	–
CC[C@]1(O)C[C@H]2CN(CCc3c([nH]c4ccccc34)[C@@](C(=O)OC)(c3cc4c(cc3OC)N(C=O)[C@H]3[C@@](O)(C(=O)OC)[C@H](OC(C)=O)[C@]5(CC)C=CCN6CC[C@]43[C@@H]65)C2)C1	–	–	–	747	–
C#Cc1cccc(Nc2ncnc3cc(OCCOC)c(OCCOC)cc23)c1 [ERLOTINIB]	> 20	17.3	> 20	–	–
O=C1Nc2ccccc2/C1=N/N=C1\CC2(CCCCC2)Oc2c1ccc1ccccc21	5.11	11.1	7.67	–	> 40
CNC(=O)c1cc(Oc2ccc(NC(=O)Nc3ccc(Cl)c(C(F)(F)F)c3)cc2)ccn1 [SORAFENIB]	3.64	6.21	3.97	–	> 40

Further lines, with some results ahead:

IC50 [1] [µM]	IC50 [2] [µM]	IC50 [3] [µM]	Activity [4] [a.u.]	Structure (SMILES)	IC50 [5] [µM]
15.1	9.14	7.44	–	S=C(N/N=C1\CC2(CCCCC2)Oc2c1ccc1ccccc21)NC1CCCCC1	–
11.7	10.6	8.17	–	CN1CCN(C(=S)N/N=C2\CC3(CCCCC3)Oc3c2ccc2ccccc32)CC1	–
11.9	10.1	9.31	–	S=C(N/N=C1\CC2(CCCCC2)Oc2c1ccc1ccccc21)N1CCOCC1	–
14.2	12	8.34	–	S=C(N/N=C1\CC2(CCCCC2)Oc2c1ccc1ccccc21)N1CCNCC1	–
5.1	3.99	4.13	–	CSC(=S)N/N=C1\CC2(CCCCC2)Oc2c1ccc1ccccc21	> 40
13.3	11.4	6.77	–	S=C(N/N=C1\CC2(CCCCC2)Oc2c1ccc1ccccc21)N1CCCCC1	–

Reference: ChEMBL document CHEMBL4229351, “Design, synthesis and anticancer evaluation of novel spirobenzo[h]chromene and spirochromane derivatives with dual EGFR and B-RAF inhibitory activities” (Eur J Med Chem, 2018)
